Experimental data taken from ChEMBL document CHEMBL3632517, “Chemical conjugation of 2-hexadecynoic acid to C5-curcumin enhances its antibacterial activity against multi-drug resistant bacteria” (Bioorg Med Chem Lett, 2015).
In brackets after ≈: the same amount, converted by molar mass. Activity calls are given as the source filed them. No cut-off for these calls is given here.

Legend:
Staphylococcus aureus [1] = test: Antibacterial activity against methicillin-resistant Staphylococcus aureus ATCC 43300 after 18 to 24 hrs by spectrophotometric analysis; assay type: functional, organism-based
Staphylococcus aureus [2] = test: Antibacterial activity against methicillin-resistant Staphylococcus aureus CIMRSA1 after 18 to 24 hrs by spectrophotometric analysis; assay type: functional, organism-based
Staphylococcus aureus [3] = test: Antibacterial activity against methicillin-resistant Staphylococcus aureus CIMRSA2 after 18 to 24 hrs by spectrophotometric analysis; assay type: functional, organism-based
Staphylococcus aureus [4] = test: Antibacterial activity against methicillin-resistant Staphylococcus aureus CIMRSA3 after 18 to 24 hrs by spectrophotometric analysis; assay type: functional, organism-based
Staphylococcus aureus [5] = test: Antibacterial activity against methicillin-resistant Staphylococcus aureus CIMRSA4 after 18 to 24 hrs by spectrophotometric analysis; assay type: functional, organism-based
Staphylococcus aureus [6] = test: Antibacterial activity against methicillin-resistant Staphylococcus aureus CIMRSA5 after 18 to 24 hrs by spectrophotometric analysis; assay type: functional, organism-based
Staphylococcus aureus [7] = test: Antibacterial activity against methicillin-resistant Staphylococcus aureus CIMRSA6 after 18 to 24 hrs by spectrophotometric analysis; assay type: functional, organism-based
Staphylococcus aureus [8] = test: Antibacterial activity against methicillin-resistant Staphylococcus aureus CIMRSA7 after 18 to 24 hrs by spectrophotometric analysis; assay type: functional, organism-based
Escherichia coli = test: Antibacterial activity against Escherichia coli ATCC 25922 after 18 to 24 hrs by spectrophotometric analysis; assay type: functional, organism-based
[9] = Therapeutic index, ratio of IC50 for human PBMC to IC50 for methicillin-resistant Staphylococcus aureus ATCC 43300; details: read-out: Ratio IC50
How it was run: (§1)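 Therapeutic index is PBMC cytotoxicity IC50 divided by the antibacterial IC50 against each MRSA strain. PBMCs came from healthy volunteers, and their viability was read by CTG luminescent cell viability assay. Experiments were run in triplicate (N = 3).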

[10] = Therapeutic index, ratio of IC50 for human PBMC to IC50 for methicillin-resistant Staphylococcus aureus CIMRSA1; details: read-out: Ratio IC50; how it was run: as §1
[11] = Therapeutic index, ratio of IC50 for human PBMC to IC50 for methicillin-resistant Staphylococcus aureus CIMRSA2; details: read-out: Ratio IC50; how it was run: as §1
[12] = Therapeutic index, ratio of IC50 for human PBMC to IC50 for methicillin-resistant Staphylococcus aureus CIMRSA3; details: read-out: Ratio IC50; how it was run: as §1
[13] = Therapeutic index, ratio of IC50 for human PBMC to IC50 for methicillin-resistant Staphylococcus aureus CIMRSA4; details: read-out: Ratio IC50; how it was run: as §1
[14] = Therapeutic index, ratio of IC50 for human PBMC to IC50 for methicillin-resistant Staphylococcus aureus CIMRSA5; details: read-out: Ratio IC50; how it was run: as §1
[15] = Therapeutic index, ratio of IC50 for human PBMC to IC50 for methicillin-resistant Staphylococcus aureus CIMRSA6; details: read-out: Ratio IC50; how it was run: as §1
[16] = Therapeutic index, ratio of IC50 for human PBMC to IC50 for methicillin-resistant Staphylococcus aureus CIMRSA7; details: read-out: Ratio IC50; how it was run: as §1
Vero = test: Cytotoxicity against African green monkey Vero cells after 3 days by CTG luminescent cell viability assay; assay type: cell-based; details: Chlorocebus sabaeus, 72 h
PBMC = test: Cytotoxicity against human PBMC after 3 days by CTG luminescent cell viability assay; assay type: cell-based; details: 72 h
DNA gyrase = DNA gyrase (Staphylococcus aureus, UniProt P0A0K8+P20831); test: (§2) Inhibition of supercoiling activity of Staphylococcus aureus DNA gyrase using relaxed pHOT1 plasmid DNA after 60 mins using ethidium bromide staining by […]electrophoresis analysis; assay type: protein-complex assay
DNA gyrase, sequence (P0A0K8 whole entry): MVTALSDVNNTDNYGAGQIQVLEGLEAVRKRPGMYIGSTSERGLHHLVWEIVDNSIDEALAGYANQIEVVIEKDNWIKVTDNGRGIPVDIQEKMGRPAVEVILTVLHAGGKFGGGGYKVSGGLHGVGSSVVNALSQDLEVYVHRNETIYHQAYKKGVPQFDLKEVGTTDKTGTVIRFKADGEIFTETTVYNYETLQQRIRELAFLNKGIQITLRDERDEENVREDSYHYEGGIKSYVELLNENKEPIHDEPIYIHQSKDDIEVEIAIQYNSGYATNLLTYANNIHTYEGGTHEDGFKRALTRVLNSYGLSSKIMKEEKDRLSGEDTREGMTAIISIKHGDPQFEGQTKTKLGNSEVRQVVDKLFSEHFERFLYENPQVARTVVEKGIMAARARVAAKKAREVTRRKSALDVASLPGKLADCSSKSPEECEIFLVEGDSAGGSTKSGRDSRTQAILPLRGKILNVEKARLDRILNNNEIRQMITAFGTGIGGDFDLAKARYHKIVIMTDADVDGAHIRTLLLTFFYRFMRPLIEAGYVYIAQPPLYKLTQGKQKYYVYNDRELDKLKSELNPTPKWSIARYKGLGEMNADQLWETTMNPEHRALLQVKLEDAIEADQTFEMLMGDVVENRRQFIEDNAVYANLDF
DNA gyrase, sequence (P20831 whole entry): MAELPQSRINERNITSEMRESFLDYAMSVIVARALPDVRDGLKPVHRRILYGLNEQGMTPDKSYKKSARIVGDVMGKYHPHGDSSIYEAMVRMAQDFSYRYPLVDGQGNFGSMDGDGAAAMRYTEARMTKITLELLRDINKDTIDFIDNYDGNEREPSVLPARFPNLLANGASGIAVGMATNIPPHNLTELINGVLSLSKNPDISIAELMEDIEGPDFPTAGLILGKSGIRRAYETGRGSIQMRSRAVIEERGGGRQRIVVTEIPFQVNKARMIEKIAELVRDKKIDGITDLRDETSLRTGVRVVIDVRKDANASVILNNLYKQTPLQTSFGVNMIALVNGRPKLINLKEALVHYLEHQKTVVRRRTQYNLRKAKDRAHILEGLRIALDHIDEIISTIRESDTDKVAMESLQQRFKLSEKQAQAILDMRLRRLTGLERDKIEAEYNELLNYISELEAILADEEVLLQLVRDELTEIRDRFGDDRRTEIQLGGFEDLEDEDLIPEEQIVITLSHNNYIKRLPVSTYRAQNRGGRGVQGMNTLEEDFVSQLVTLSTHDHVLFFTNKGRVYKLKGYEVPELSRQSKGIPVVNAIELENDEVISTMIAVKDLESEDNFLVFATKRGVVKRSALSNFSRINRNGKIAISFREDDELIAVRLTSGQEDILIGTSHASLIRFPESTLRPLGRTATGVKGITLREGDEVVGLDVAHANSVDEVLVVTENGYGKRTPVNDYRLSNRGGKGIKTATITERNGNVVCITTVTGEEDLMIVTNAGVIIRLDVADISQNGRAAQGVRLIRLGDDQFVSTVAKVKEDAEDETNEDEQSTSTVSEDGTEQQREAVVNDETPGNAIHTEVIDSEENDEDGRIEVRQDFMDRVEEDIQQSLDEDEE

[17] = biological target: DNA gyrase (Staphylococcus aureus) (UniProt P0A0K8+P20831); test: as §2; assay type: protein-complex assay
DNA gyrase (Staphylococcus aureus), sequence (P0A0K8 2-644 limits assumed): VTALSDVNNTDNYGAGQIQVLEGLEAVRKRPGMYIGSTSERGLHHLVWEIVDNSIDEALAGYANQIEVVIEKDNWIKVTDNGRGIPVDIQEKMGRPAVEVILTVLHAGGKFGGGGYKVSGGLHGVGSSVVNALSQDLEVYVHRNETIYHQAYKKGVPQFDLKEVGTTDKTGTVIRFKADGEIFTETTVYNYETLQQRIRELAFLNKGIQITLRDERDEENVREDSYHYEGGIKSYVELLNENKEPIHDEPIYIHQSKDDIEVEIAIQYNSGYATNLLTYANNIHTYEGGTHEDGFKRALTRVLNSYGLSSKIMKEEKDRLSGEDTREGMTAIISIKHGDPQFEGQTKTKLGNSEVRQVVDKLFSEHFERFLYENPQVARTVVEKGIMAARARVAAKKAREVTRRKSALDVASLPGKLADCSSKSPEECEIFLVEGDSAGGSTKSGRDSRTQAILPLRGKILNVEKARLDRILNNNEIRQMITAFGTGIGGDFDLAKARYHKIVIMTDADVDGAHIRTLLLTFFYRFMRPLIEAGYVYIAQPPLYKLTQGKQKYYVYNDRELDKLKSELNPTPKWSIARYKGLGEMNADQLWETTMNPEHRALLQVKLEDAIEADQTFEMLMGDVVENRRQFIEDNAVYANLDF
DNA gyrase (Staphylococcus aureus), sequence (P20831 whole entry partner): as the sequence (P20831 whole entry) above

[18] = Ratio of IC50 for human PBMC to IC50 for African green monkey Vero cells; assay type: cell-based; details: human PBMC versus Vero cells, read-out: Ratio IC50

Structure (SMILES) | IC50 (Staphylococcus aureus [1]) | IC50 (Staphylococcus aureus [2]) | IC50 (Staphylococcus aureus [3]) | IC50 (Staphylococcus aureus [4]) | IC50 (Staphylococcus aureus [5]) | IC50 (Staphylococcus aureus [6]) | IC50 (Staphylococcus aureus [7]) | IC50 (Staphylococcus aureus [8]) | IC50 (Escherichia coli) | MIC (Staphylococcus aureus [1]) | MIC (Staphylococcus aureus [2]) | MIC (Staphylococcus aureus [3]) | MIC (Staphylococcus aureus [4]) | MIC (Staphylococcus aureus [5]) | MIC (Staphylococcus aureus [6]) | MIC (Staphylococcus aureus [7]) | MIC (Staphylococcus aureus [8]) | selectivity ratio [9] | selectivity ratio [10] | selectivity ratio [11] | further results
CCCCCCCCCCCCCCCC(=O)O [PALMITIC ACID] | > 1000 µg/mL | > 1000 µg/mL | > 1000 µg/mL | > 1000 µg/mL | > 1000 µg/mL | > 1000 µg/mL | > 1000 µg/mL | > 1000 µg/mL | > 1000 µg/mL | – | – | – | – | – | – | – | – | – | – | – | –
CCCCCCCCCCCCCC#CC(=O)Oc1ccc(/C=C/C(=O)/C=C/c2ccc(OC(=O)C#CCCCCCCCCCCCCC)c(OC)c2)cc1OC | 39.5 µg/mL (≈ 49.7 µM) | 30.3 µg/mL (≈ 38.1 µM) | 34.9 µg/mL (≈ 43.9 µM) | 34.2 µg/mL (≈ 43 µM) | 24.9 µg/mL (≈ 31.3 µM) | 25.4 µg/mL (≈ 31.9 µM) | 38.9 µg/mL (≈ 48.9 µM) | 34.2 µg/mL (≈ 43 µM) | > 1000 µg/mL | 62.5 µg/mL (≈ 78.6 µM) | 62.5 µg/mL (≈ 78.6 µM) | 62.5 µg/mL (≈ 78.6 µM) | 62.5 µg/mL (≈ 78.6 µM) | 31.3 µg/mL (≈ 39.4 µM) | 31.3 µg/mL (≈ 39.4 µM) | 62.5 µg/mL (≈ 78.6 µM) | 62.5 µg/mL (≈ 78.6 µM) | 6.2 | 8.1 | 7.1 | selectivity ratio [12]: 7.2; selectivity ratio [13]: 9.9; selectivity ratio [14]: 9.7; selectivity ratio [15]: 6.3; selectivity ratio [16]: 7.2; IC50 (Vero): > 100 µg/mL; IC50 (PBMC): 247 µg/mL (≈ 310 µM); IC50 (DNA gyrase): 126 µM
CCCCCCCCCCCCCCCC(=O)Oc1ccc(/C=C/C(=O)/C=C/c2ccc(OC(=O)CCCCCCCCCCCCCCC)c(OC)c2)cc1OC | > 1000 µg/mL | > 1000 µg/mL | > 1000 µg/mL | > 1000 µg/mL | > 1000 µg/mL | > 1000 µg/mL | > 1000 µg/mL | > 1000 µg/mL | > 1000 µg/mL | – | – | – | – | – | – | – | – | – | – | – | inhibition [17]: inactive
COc1cccc(OC)c1C(=O)N[C@@H]1C(=O)N2[C@@H]1SC(C)(C)[C@@H]2C(=O)O [METHICILLIN] | 0.98 µg/mL (≈ 2.58 µM) | 2.2 µg/mL (≈ 5.78 µM) | 11.8 µg/mL (≈ 31 µM) | 2.2 µg/mL (≈ 5.78 µM) | 11.8 µg/mL (≈ 31 µM) | 1.9 µg/mL (≈ 4.99 µM) | 1.2 µg/mL (≈ 3.15 µM) | 1.3 µg/mL (≈ 3.42 µM) | > 1000 µg/mL | 1.95 µg/mL (≈ 5.13 µM) | 7.8 µg/mL (≈ 20.5 µM) | 31.3 µg/mL (≈ 82.3 µM) | 3.9 µg/mL (≈ 10.3 µM) | 31.3 µg/mL (≈ 82.3 µM) | 3.9 µg/mL (≈ 10.3 µM) | – | 3.9 µg/mL (≈ 10.3 µM) | – | – | – | –
COc1cc(/C=C/C(=O)/C=C/c2ccc(O)c(OC)c2)ccc1O | 111 µg/mL (≈ 341 µM) | 141 µg/mL (≈ 432 µM) | 133 µg/mL (≈ 409 µM) | 124 µg/mL (≈ 379 µM) | 185 µg/mL (≈ 567 µM) | 202 µg/mL (≈ 620 µM) | 195 µg/mL (≈ 597 µM) | 303 µg/mL (≈ 929 µM) | > 1000 µg/mL | 250 µg/mL (≈ 766 µM) | 250 µg/mL (≈ 766 µM) | 250 µg/mL (≈ 766 µM) | 250 µg/mL (≈ 766 µM) | 500 µg/mL (≈ 1530 µM) | 500 µg/mL (≈ 1530 µM) | 500 µg/mL (≈ 1530 µM) | 500 µg/mL (≈ 1530 µM) | 0.4 | 0.3 | 0.4 | selectivity ratio [12]: 0.4; selectivity ratio [13]: 0.3; selectivity ratio [14]: 0.2; selectivity ratio [15]: 0.2; selectivity ratio [16]: 0.2; IC50 (Vero): 5.7 µg/mL (≈ 17.5 µM); IC50 (PBMC): 46.9 µg/mL (≈ 144 µM); selectivity ratio [18]: 8.2; inhibition [17]: inactive
